pKd: −log10 of the molar value.
Legend:
[1] = Toxicity in nude BALB/c mouse xenografted with human MCF7 cells assessed as spleen weight at 2.5 to 10 mg/kg, ip administered for 34 days; assay type: organism-based; conditions: in vivo, 816 h, dose 2.5-10 mg/kg, time 34 day
In short: (§1)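 Nude BALB/c females bearing subcutaneous MCF-7 xenografts were dosed ip once daily for 34 days at 2.5, 5.0 or 10 mg/kg, with saline vehicle (100 µL) as control. Body weight was recorded every 2 days. After euthanasia by cervical dislocation, heart, liver, spleen and kidney were removed and weighed.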

MCF7 [2] = test: Induction apoptosis in human MCF7 cells assessed as necrotic cells at 5 uM incubated for 24 hrs by Annexin-FTTC/PI staining based flow cytometric analysis (reference value: 0.11%); assay type: functional
MCF7 [3] = test: Induction of cell cycle arrest in human MCF7 cells assessed as accumulation at G0/G1 phase at 0.625 to 10 uM after 48 hrs by propidium iodide staining based flow cytometric analysis (reference value: 75.7%); assay type: functional; conditions: dose 0.625-10 µM
In short: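 MCF-7 cells, 2 × 10^5/well, were pre-grown 12 h, then treated with 10, 5, 2.5, 1.25, 0.625 μM compound or DMSO. Cells were fixed in 75% ethanol at −20 °C overnight. Staining was 50 μg/mL PI with RNase A, 30 min at room temperature in the dark. Flow cytometry collected 10,000 events; phase distribution was determined.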

[4] = Toxicity in nude BALB/c mouse xenografted with human MCF7 cells assessed as heart weight at 2.5 to 10 mg/kg, ip administered for 34 days; assay type: organism-based; conditions: in vivo, 816 h, dose 2.5-10 mg/kg, time 34 day; in short: as §1
MCF7 [5] = test: Induction apoptosis in human MCF7 cells assessed as necrotic cells at 2.5 uM incubated for 24 hrs by Annexin-FTTC/PI staining based flow cytometric analysis (reference value: 0.11%); assay type: functional
Quadruplex DNA [6] = test: Binding affinity to 5'-biotin-d [GCTGGGAGAAGGGGGGGCGGCGGGGCAGGGAGGGTGGACGC]-3' G4-quadruplex DNA (unknown origin) by surface plasmon resonance assay; assay type: nucleic-acid assay
In short: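 SPR: biotinylated oligomers were captured on a neutravidin chip at ~1000 RU, with a blank reference cell. Running buffer was 20 mM MES pH 5.5, 100 mM KCl, 0.05% Tween-20 for the i-motif, or 50 mM Tris-HCl pH 7.4, 100 mM KCl for the G-quadruplex. Ligand was injected at 0–10 μM (six concentrations), with 200 s association and 300 s dissociation at 25 °C.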

[7] = Binding affinity to 5'-FAM-GCGTCCACCCTCCCTGCCCCGCCGCCCCCCCTTCTCCCAGC-TAMRA-3' i-motif DNA (unknown origin) assessed as unfolding i-motif structure by measuring reduction in I585/I518 ratio by FRET assay; conditions: dose 2-10 equiv
In short: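 FRET probe: i-motif oligonucleotide dual-labelled with FAM donor and TAMRA acceptor, 10 µM in 30 mM BPES buffer with 1 mM EDTA, KCl, thermally annealed. Compound was added in equal volume at increasing concentrations. Emission was scanned 500–700 nm and corrected for the compound's own signal. Read-out was the I585/I518 ratio, with the titration run at pH 6.2.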

Quadruplex DNA [8] = test: Binding affinity to 5'-FAM-GGGAGAAGGGGGGGCGGCGGGGCAGGGAGGGTGGAC-TAMRA-3' G4-quadruplex DNA (unknown origin) assessed as stabilization G4-quadruplex structure by measuring increase in I585/I518 ratio by FRET assay; assay type: nucleic-acid assay; conditions: dose 2-10 equiv
In short: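 FRET probe dual-labelled FAM/TAMRA, annealed, 10 µM in 10 mM Tris-HCl pH 7.4 with 10 mM KCl; compound added in equal volume. Emission 500–700 nm recorded, corrected for compound signal in the same buffer; I585/I518 ratio compared.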

[9] = Toxicity in nude BALB/c mouse xenografted with human MCF7 cells assessed as liver weight at 2.5 to 10 mg/kg, ip administered for 34 days; assay type: organism-based; conditions: in vivo, 816 h, dose 2.5-10 mg/kg, time 34 day; in short: as §1
[10] = Toxicity in nude BALB/c mouse xenografted with human MCF7 cells assessed as kidney weight at 2.5 to 10 mg/kg, ip administered for 34 days; assay type: organism-based; conditions: in vivo, 816 h, dose 2.5-10 mg/kg, time 34 day; in short: as §1
MCF7 [11] = test: Induction apoptosis in human MCF7 cells incubated for 24 hrs by Annexin-FTTC/PI staining based flow cytometric analysis; assay type: functional, cell-based; conditions: dose 1.25-5 µM
MCF7 [12] = test: Antitumour activity against human MCF7 cells xenografted in nude BALB/c mouse assessed as tumour volume at 2.5 mg/kg, ip administered for 34 days (reference value: 1530 mm3); assay type: functional; conditions: time 34 day
MCF7 [13] = test: Antiinvasive activity in human MCF7 cells assessed as reduction in cell migration by microscopic method; assay type: functional, cell-based; conditions: dose […], time 24-48 hrs
In short: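 Scratch assay: MCF-7 seeded 300,000 cells/well, grown 24 h at 37 °C/5% CO2, then a cross-shaped scrape was made through the monolayer with a pipet tip. Cells were exposed to 5, 2.5, 1.25, 0.625, 0.3125 μM compound or DMSO control. Wounded areas were photographed by microscopy at 0, 24 and 48 h.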

[14] = Binding affinity to 5'-FAM-GCGTCCACCCTCCCTGCCCCGCCGCCCCCCCTTCTCCCAGC-TAMRA-3' i-motif DNA (unknown origin) at pH 5.5 assessed as unfolding i-motif structure
Quadruplex DNA [15] = test: Binding affinity to 5'-biotin-d [GCTGGGAGAAGGGGGGGCGGCGGGGCAGGGAGGGTGGACGC]-3' G4-quadruplex DNA (unknown origin) assessed as decrease in positive peak by CD spectroscopy; assay type: nucleic-acid assay; conditions: dose 2-10 equiv
In short: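 CD spectra: oligomers at 2 μM final, in BPES pH 5.5 (i-motif) or Tris-HCl pH 7.4 (G-quadruplex). Samples were annealed (95 °C 5 min, slow cool, 4 °C overnight), then titrated with increasing compound. Spectra were recorded at 25 °C over 230–330 nm in a 1 mm cuvette, buffer-subtracted, averaged and smoothed.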

MCF7 [16] = test: Induction apoptosis in human MCF7 cells assessed as late apoptotic cells at 2.5 uM incubated for 24 hrs by Annexin-FTTC/PI staining based flow cytometric analysis (reference value: 0%); assay type: functional
Quadruplex DNA [17] = test: Binding affinity to 5'-biotin-d [GCTGGGAGAAGGGGGGGCGGCGGGGCAGGGAGGGTGGACGC]-3' G4-quadruplex DNA (unknown origin) assessed as change in melting temperature at 10 uM by CD spectroscopy; assay type: nucleic-acid assay
In short: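 Oligomer 2 µM in Tris-HCl pH 7.4, annealed (95 °C for 5 min, slow cooling, 4 °C overnight). Ligand 10 µM. CD ellipticity followed at 263 nm over 25–95 °C; ΔTm taken against DNA alone.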

MCF7 [18] = test: Induction apoptosis in human MCF7 cells assessed as viable cells at 5 uM incubated for 24 hrs by Annexin-FTTC/PI staining based flow cytometric analysis (reference value: 99.7%); assay type: functional; conditions: read-out: Activity
MCF7 [19] = test: Binding affinity to wild type PDGFRbeta promoter (unknown origin) in human MCF7 cells after 48 hrs by dual luciferase reporter assay; assay type: cell-based
In short: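 MCF-7 cells were transfected with 200 ng psiCHECK2 plasmid carrying the wild-type PDGFR-β promoter. After 4 h, compound was added at various concentrations and cells were incubated 48 h at 37 °C. Cells were washed with cold PBS and dual-luciferase signals read for 10 s. Renilla activity was normalised to firefly.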

## Cc1ccc2c(c1)c(=O)c1cc(C(=O)NCCCN(C)CCCN3C(=O)c4cccc5c(N6CCN(C)CC6)ccc(c45)C3=O)ccc1n2-c1ccc(C(=O)NCCCN(C)CCCN2C(=O)c3cccc4c(N5CCN(C)CC5)ccc(c34)C2=O)cc1
[1]
  Activity: Non-Toxic
MCF7 [2]
  Activity: 2.42%
MCF7 [3]
  Activity: 48.1%
[4]
  Activity: Non-Toxic
MCF7 [5]
  Activity: 0.49%
Quadruplex DNA [6]
  pKd: 5.49
[7]
  Activity: Dose-dependent effect
Quadruplex DNA [8]
  Activity: Dose-dependent effect
[9]
  Activity: Non-Toxic
[10]
  Activity: Non-Toxic
MCF7 [11]
  Activity: Dose-dependent effect
MCF7 [12]
  Activity: 985.1 mm3
MCF7 [13]
  Activity: Dose-dependent effect
[14]
  Activity: Dose-dependent effect
Quadruplex DNA [15]
  Activity: Dose-dependent effect
MCF7 [16]
  Activity: 1.96%
Quadruplex DNA [17]
  ΔTm: > 20 °C
MCF7 [18]
  viability at 5 µM: 13%
MCF7 [19]
  Activity: Dose-dependent effect
